Results: ChEMBL document CHEMBL4396943, “The tetrahydroxanthone-dimer phomoxanthone A is a strong inducer of apoptosis in cisplatin-resistant solid cancer cells” (Bioorg Med Chem, 2019)
Activity calls are given as the source filed them. The rule behind the calls is not given here.

Legend:
[1] = Antiproliferative activity against human Cal27CisR cells assessed as reduction in cell viability incubated for 72 hrs by MTT assay; format: functional, cell-based
How it was run: (§1)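 Cells seeded overnight in 96-well plates, then exposed to increasing concentrations (compound dissolved in DMSO, diluted in medium) for the stated time. MTT (5 mg/ml in PBS) added for 15 min, formazan dissolved in DMSO, absorbance read at 544 nm minus 690 nm background. IC50 = concentration giving 50% signal decrease. At least three independent experiments in triplicate.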

HCT-116 = test: Antiproliferative activity against human HCT116 cells assessed as reduction in cell viability incubated for 72 hrs by MTT assay; format: functional, cell-based; details: HCT-116, 72 h; how it was run: as §1
KYSE-510 = test: Potency index, ratio of cisplatin IC50 to compound IC50 for antiproliferative activity in human KYSE-510 cells assessed as reduction in cell viability incubated for 72 hrs by MTT assay; format: functional
How it was run: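 Cells seeded in 96-well plates overnight, exposed 72 h to increasing concentrations. MTT (5 mg/ml) added for 15 min, formazan dissolved in DMSO, absorbance read at 544 nm with 690 nm background subtracted. IC50 is the concentration reducing signal by 50%. Three independent experiments in triplicate. CisR sublines made by weekly intermittent cisplatin exposure for 24–30 weeks.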

A2780 [2] = test: Cell cycle arrest in human A2780 cells assessed as accumulation at G1 phase at 5 uM incubated for 24 hrs by propidium iodide staining based flow cytometry (reference value: 61.8%); format: functional
How it was run: (§2)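 After 24 h exposure, cells washed in ice-cold PBS. About 2 million cells fixed in cold 70% ethanol at −20 °C for at least 24 h. Stained with 0.1% Triton X-100, 200 µg/ml RNase A and 20 µg/ml propidium iodide in PBS, 15 min at 37 °C in the dark. DNA content read by flow cytometry with doublet discrimination. Medium as untreated control, paclitaxel as G2/M control. Three independent experiments.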

A2780cisR [3] = test: Cell cycle arrest in human A2780cisR cells assessed as accumulation at G1 phase at 5 uM incubated for 24 hrs by propidium iodide staining based flow cytometry (reference value: 68.7%); format: functional; how it was run: as §2
J82 [4] = test: Cell cycle arrest in cisplatin resistant human J82 cells assessed as accumulation at G1 phase at 1 uM incubated for 24 hrs by propidium iodide staining based flow cytometry (reference value: 78.1%); format: functional; how it was run: as §2
A2780 [5] = test: Induction of apoptosis in human A2780 cells assessed as depolarization of mitochondrial membrane potential incubated for 1 hr by TMRE staining based flow cytometry; format: functional, cell-based
How it was run: (§3)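 Cells seeded overnight; complete medium swapped for FBS-free medium just before treatment to avoid TMRE ester cleavage. Exposure to PXA for 1 h, 2 h or 24 h. TMRE staining 20 min, cells collected by trypsinisation, ΔΨm read by flow cytometry. Medium served as negative control, 20 µM CCCP as positive control. Mean ± SEM reported.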

A2780cisR [6] = test: Induction of apoptosis in human A2780cisR cells assessed as depolarization of mitochondrial membrane potential incubated for 2 hrs by TMRE staining based flow cytometry; format: functional, cell-based; how it was run: as §3
J82 [7] = test: Induction of apoptosis in cisplatin resistant human J82 cells assessed as depolarization of mitochondrial membrane potential incubated for 1 hr by TMRE staining based flow cytometry; format: functional, cell-based
How it was run: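 Cells seeded overnight; medium switched to FBS-free just before treatment to avoid TMRE ester cleavage. Exposure 1 h, 2 h or 24 h, then TMRE staining for 20 min. Cells trypsinized, centrifuged at 4 °C and read by flow cytometry. Medium as negative control, 20 µM CCCP as positive control. […]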

A2780cisR [8] = test: Induction of apoptosis in human A2780cisR cells assessed as depolarization of mitochondrial membrane potential at 1 uM incubated for 2 hrs by TMRE staining based flow cytometry; format: functional; how it was run: as §3
J82 [9] = test: Induction of apoptosis in cisplatin resistant human J82 cells assessed as mitochondrial membrane potential at 1 uM incubated for 2 hrs by hoechst 33342 staining based fluorescence microscopy; format: functional, cell-based
How it was run: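 J82CisR cells exposed 2 h, then labelled with TMRE and Hoechst 33342 for 20 min. TMRE signal imaged on a high-content fluorescence imaging platform. Untreated medium control and 20 µM CCCP positive control.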

A2780 [10] = test: Induction of apoptosis in human A2780 cells assessed as increase in intracellular calcium level at 10 to 30 uM incubated for 30 mins in presence of 1 mM extracellular calcium by fluorimetry; format: functional, cell-based
How it was run: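 Cells seeded in 96-well plates overnight, washed twice with Krebs-HEPES buffer, loaded 1 h at 37 °C in the dark with Oregon Green BAPTA-1 AM (final 3 µM) and Pluronic F-127. Buffer replaced, PXA added, fluorescence at 544 nm recorded for 30 min, with or without 1 mM extracellular Ca2+. Three experiments, mean ± SEM.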

A2780 [11] = test: Effect on ROS generation in human A2780 cells at 316 nM incubated for 18 hrs by H2DCFDA staining based flow cytometry; format: functional, cell-based
How it was run: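 Cells plated in 24-well plates (about 150,000/well) overnight, then exposed 18 h. Washed and moved to phenol red-free, serum-free RPMI-1640, then loaded with 10 µM H2DCF-DA for 30 min at 37 °C in the dark. One aliquot read directly, the other after 250 µM H2O2 for 1 h at 37 °C. DCF fluorescence read by flow cytometry. Three independent experiments.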

A2780cisR [12] = test: Reduction of H2O2-induced ROS generation in human A2780cisR cells at 316 nM incubated for 18 hrs by H2DCFDA staining based flow cytometry; format: functional, cell-based
How it was run: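 Cells plated overnight in growth medium (approx. 150,000 cells/well), exposed to compound for 18 h. Then washed with PBS and moved to phenol red-free RPMI-1640 without FBS or antibiotics. Loaded with 10 µM H2DCF-DA, 30 min, 37 °C, dark. One aliquot then given 250 µM H2O2 for 1 h at 37 °C in the dark. DCF fluorescence read by flow cytometry; three independent experiments.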

J82 [13] = test: Induction of apoptosis in cisplatin-resistant human J82 cells assessed as nuclear condensation by measuring reduced size and increased intensity of nuclei at 30 uM incubated for 24 hrs by hoechst 33342 staining based fluorescence microscopy; format: functional, cell-based

Which results are given for CC(=O)OC[C@]12Oc3c(-c4ccc(O)c5c4O[C@@]4(COC(C)=O)C(=C(O)C[C@@H](C)[C@H]4OC(C)=O)C5=O)ccc(O)c3C(=O)C1=C(O)C[C@@H](C)[C@H]2OC(C)=O [PHOMOXANTHONE A]?
IC50 [1]: 5620 nM; IC50 (HCT-116): 1820 nM; Ratio IC50 (KYSE-510): 2 - 10; Activity (A2780 [2]): 75.9%; Activity (A2780cisR [3]): 83.3%; Activity (J82 [4]): 76.3%; Activity (A2780 [5]): Dose-dependent effect; IC50 (A2780 [5]; A2780, 1 h): 1010 nM; Activity (A2780cisR [6]): Dose-dependent effect; IC50 (A2780cisR [6]): 860 nM; Activity (J82 [7]): Dose-dependent effect; IC50 (J82 [7]; J82, 1 h): 3120 nM; Activity (A2780cisR [8]): 50%; Activity (J82 [9]): inactive; Activity (A2780 [10]): Active; Activity (A2780 [11]): inactive; inhibition (A2780cisR [12]): inactive; Activity (J82 [13]): Active
